Screening results (PubChem)
OX1R antag-1 = antagonists of human orexin 1 receptor (OX1R); O43613; inhibition, % at 6.6 µM; OX1R-expressing cells, FRET antagonist read-out; 330,000 tested, 1.8% active; in the data active = inhibition mostly above about 38%, no sharp cut-off; inactive = mostly below about 40%;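 note: 0% = agonist challenge alone and 100% = reference antagonist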
Target sequence (O43613 whole entry, looked up): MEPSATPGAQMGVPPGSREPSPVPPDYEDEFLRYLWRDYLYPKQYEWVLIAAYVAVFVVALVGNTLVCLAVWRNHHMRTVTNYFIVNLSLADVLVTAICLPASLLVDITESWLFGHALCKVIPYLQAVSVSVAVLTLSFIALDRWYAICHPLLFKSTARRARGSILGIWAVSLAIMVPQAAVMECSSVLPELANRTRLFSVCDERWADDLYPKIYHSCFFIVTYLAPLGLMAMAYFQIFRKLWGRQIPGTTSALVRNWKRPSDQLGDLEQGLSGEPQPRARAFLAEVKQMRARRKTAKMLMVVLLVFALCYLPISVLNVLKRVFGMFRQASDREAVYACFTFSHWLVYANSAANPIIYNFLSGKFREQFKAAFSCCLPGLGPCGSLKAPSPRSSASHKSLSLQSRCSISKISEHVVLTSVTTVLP
M1 ag parental = counter-screen for M1 agonists: effect in parental CHO-K1 cells; Fluo-8 calcium fluorescence; scaled to maximal ATP response, vehicle zero; activation, % at 3 µM; 360,000 tested, 0.48% active; AID 602248; in the data active = activation above about 15%;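 note: untransfected CHO-K1 host cells lacking M1 receptor as counterscreen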
OX1R antag-2 = antagonists of human orexin 1 receptor; O43613; CHO/OX1R cells, Fluo-8 calcium fluorescence, orexin A; inhibition, % at 5 µM; 330,000 tested, 0.43% active;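 active = inhibition above its plate's threshold, mean inhibition of all tested compounds on the plate plus 3 SD, cut at about 37% in these data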;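 note: 0% = orexin A challenge wells and 100% = SB-334867-A antagonist wells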
CHO-K1 Ca antag = counter-screen for M1 antagonists: effect in parental CHO-K1 cells. ATP-induced calcium, Fluo-8 fluorescence. inhibition, % at 3 µM. 360,000 tested, 0.6% active. AID 602250;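 active = inhibition above a per-plate cutoff, the plate's mean sample inhibition plus 3 SD, cut at about 24% in these data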;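 note: 0% = DMSO plus EC80 ATP and 100% = DMSO alone without ATP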
CHO parental Ca = counter-screen: ATP calcium response change in parental CHO cells; inhibition, % at 5.6 µM; parental CHO-K1, ATP-induced calcium, Fluo-8 fluorescence; 330,000 tested, 0.63% active; AID 463079;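 active = inhibition above that plate's mean sample inhibition plus 3 SD, cut at about 26% in these data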;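 note: 0% = ATP-challenged DMSO wells and 100% = DMSO wells without ATP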
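Assay system – parental CHO cells · Reagent – ATP stimulus · Detection – intracellular calcium via Fluo-8 no-wash fluorescent dye · Evaluation – percent inhibition of ATP-evoked calcium rise, normalized to controls · Controls – ATP wells versus no-ATP DMSO wells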
CHO-K1 Ca PAM = nonselective activator or artifact in parental CHO-K1 calcium assay; ATP EC20, Fluo-8 calcium fluorescence; 0% at ATP EC20, 100% at ATP max; activation, % at 3 µM; 360,000 tested, 0.02% active;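 active = activation above the run cutoff, the mean activation of all test compounds plus 3 SD, cut at about 40% in these data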;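 note: peak over basal fluorescence ratio in a 140 s read after ATP addition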
OX1R Ca confirm = OX1R (human) antagonism, confirmed; shares compounds with OX1R antag-2; CHO/OX1R cells, orexin A calcium Fluo-8 fluorescence; inhibition, % at 5 µM; 1,100 tested, 38% active; AID 492963; in the data active = inhibition above about 29%;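 note: 0% = agonist challenge alone and 100% = reference antagonist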
CHO Ca triplic = signal in parental CHO cells, OX1R antagonist counter-screen; shares compounds with OX1R antag-2; parental CHO-K1, ATP-induced calcium, Fluo-8 fluorescence; inhibition, % at 5.6 µM; 1,100 tested, 9.3% active; AID 492965;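 active = inhibition above a per-plate limit, the mean inhibition of that plate's test compounds plus 3 SD, cut at about 25% in these data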;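 note: 0% = ATP challenge with DMSO and 100% = DMSO without ATP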
* marks the source's active call; other numbers are inactive results; x = no result given. Only some compounds are listed: those with a hit (about 2.9% of all), similar ones and a draw of the others.

SMILES	OX1R antag-1	M1 ag parental	OX1R antag-2	CHO-K1 Ca antag	CHO parental Ca	CHO-K1 Ca PAM	others
CN(C)C(CNC(=O)c1cccc(S(=O)(=O)NCc2ccccc2)c1)c1ccccc1 (stereo not drawn)	x	1.4	x	-5.2	x	-18.2
COc1ccc(-n2cc(CN(C)CCO)c(-c3cccc(F)c3)n2)cc1	11.4	18.4*	-21.5	10.1	-12.2	-1.8
CCCn1c(N)c(C(=O)CSc2nc3ccccc3s2)c(=O)[nH]c1=O	26.6	11.6	44.6*	-2.9	2.8	3.4	OX1R Ca confirm=22.2;CHO Ca triplic=2.6
Cc1ccc2c(c1)nnn2C1CCN(S(=O)(=O)c2cccc(S(=O)(=O)N(C)C)c2)CC1	35.1	11.6	34.8	5.4	21.6	3.1	OX1R Ca confirm=38.4*;CHO Ca triplic=25.4*
COC(=O)c1c(C)oc2ccc(N(C(=O)c3ccncc3)S(=O)(=O)c3ccc(C)cc3)cc12	32.4	2.9	38.7*	6.1	16.6	7.6	OX1R Ca confirm=12.3;CHO Ca triplic=13.5
OCCC1CN(Cc2nc(-c3ccccc3)cs2)CCN1CCc1ccccc1 (stereo not drawn)	16.2	16.0*	-43.8	2.3	-31.1	13.6
CC(C)(C)[C@H]1COC(=O)[C@@H](Cc2ccc(F)cc2)C/C=C\C[C@@H](CC(=O)N[C@H](CO)Cc2ccccc2)C(=O)N1	8.2	0.1	-31.0	-9.2	-27.8	10.3
CS(=O)(=O)c1cccc(C(=O)Nc2cccc(-c3nc4ccccc4[nH]3)c2)c1	13.1	3.3	-6.2	-2.4	-1.0	13.6
Cn1c(SCc2cccc(F)c2)nnc1-c1cnccn1	7.8	0.7	-6.7	-14.8	-0.5	15.6
Cc1nn(-c2ccccc2)c2nc(N)c(C#N)c(-c3ccc(O)c(O)c3)c12	9.0	5.7	36.2	-3.1	2.7	-1.1	OX1R Ca confirm=34.0*;CHO Ca triplic=5.7
Cn1cc(CNC(=O)c2cc(COc3ccc4c(c3)CCCC4)on2)cn1	2.2	9.8	-16.6	-4.0	-14.9	13.9
CCOC(=O)c1cc(-c2ccccc2)n(CC(=O)N2CCCC2)c1C	23.1	2.0	-17.3	3.8	-9.3	9.5
O=C(COc1ccc(C(=O)NCc2cccnc2)cc1)Nc1cccc(C(F)(F)F)c1	33.7	8.6	28.0	13.4	15.6	-26.9	OX1R Ca confirm=11.6;CHO Ca triplic=17.1
CSCC(=O)N1CCCC(CNC(=O)c2ccccc2Cl)C1 (stereo not drawn)	9.1	1.6	22.4	1.3	-1.9	-3.1	OX1R Ca confirm=6.6;CHO Ca triplic=-13.7
C=CCNc1nc(N(c2ccccc2)c2ccccc2)nc(-n2ccnc2)n1	9.6	1.1	19.4	-8.1	2.6	14.3	OX1R Ca confirm=87.9*;CHO Ca triplic=12.6
O=C(NC1CCCC1)C(c1ccccc1F)N(C(=O)c1csnn1)c1ccccc1 (stereo not drawn)	x	1.4	x	-5.7	x	7.9
O=C(CCn1ccc2cc(S(=O)(=O)N3CCCC3)ccc21)NCCc1ccccc1	13.3	2.4	-17.4	-5.7	-12.8	19.2
COc1ccc(/C=C2\C(=O)NC(=S)N2C(=O)c2ccc(F)cc2)cc1	28.2	5.6	42.2	-5.8	23.1	7.5	OX1R Ca confirm=20.0;CHO Ca triplic=23.8
OCc1cccnc1	4.0	x	-4.0	x	5.4	x
Cc1cccc(C2c3[nH]c4ccccc4c3CCN2C(=O)Cc2nc(-c3ccccc3)n[nH]2)n1 (stereo not drawn)	10.2	2.4	40.9	-2.2	10.4	18.9	OX1R Ca confirm=17.8;CHO Ca triplic=-19.5
O=C(Nc1ccc(Cl)c(Cl)c1)O/N=C/c1ccncc1	44.5	12.4	27.3	28.1*	31.0*	1.2
CCCCNc1nc(N(C)c2ccccc2)nc(-n2ccnc2)n1	26.3	0.2	-31.8	6.7	-22.8	-3.1
COc1cc(NC(=S)NCc2ccco2)cc(OC)c1OC	12.7	0.4	76.7*	-4.1	-8.7	11.2	OX1R Ca confirm=-4.8;CHO Ca triplic=-8.1
O=C(O)c1ccc(N2C(=O)CC(SC(=NCc3ccc4c(c3)OCO4)Nc3ccc(F)cc3)C2=O)cc1 (stereo not drawn)	27.8	-0.6	32.2	-0.8	6.3	20.0	OX1R Ca confirm=30.9*;CHO Ca triplic=-2.7
CCc1ccc(NC(=O)Cn2nc(C(F)(F)F)c3c2CCC3)cc1	23.6	0.0	1.1	8.4	39.9*	19.9
SMILES	OX1R antag-1	M1 ag parental	OX1R antag-2	CHO-K1 Ca antag	CHO parental Ca	CHO-K1 Ca PAM	others
O=C(CSc1cn[nH]n1)Nc1cccc(C(F)(F)F)c1	11.9	0.9	-8.4	-8.4	0.9	4.3
C[C@@H](CSc1ccc(Br)cc1)CN1CC[C@H](NC(=O)OCc2ccccc2)CCC1=O	-0.2	6.0	52.9*	-12.4	18.3	18.6	OX1R Ca confirm=-4.2;CHO Ca triplic=0.0
CCCCN(C)C1=CC2=CC(=C(C#N)C#N)CCC2CC1 (stereo not drawn)	25.1	577.9*	106.3*	92.4*	101.1*	-17.0
COCCNC(=O)C(c1ccc(F)cc1)N(CCOC)C(=O)CCC(=O)Nc1ccccn1 (stereo not drawn)	4.8	0.9	-10.3	-6.0	4.1	15.3
Cc1sc(NC(=O)CN2CCOCC2)nc1-c1ccc2c(c1)CCN2S(=O)(=O)c1ccccc1	20.0	11.6	42.4	13.9	22.4	-0.8	OX1R Ca confirm=17.6;CHO Ca triplic=28.1*
O=C(N/C(=C/c1cccc(Br)c1)c1nc(=S)[nH][nH]1)c1ccccc1	31.8	0.6	33.3	-1.6	8.7	15.1	OX1R Ca confirm=48.5*;CHO Ca triplic=12.3
COc1cc(/C=C/C(=O)CC(=O)/C=C/c2ccc(O)c(OC)c2)ccc1O	10.2	19.1*	34.0	29.5*	22.7	-14.9	OX1R Ca confirm=31.5*;CHO Ca triplic=30.3*
Cc1ccc(S(=O)(=O)NCCC(=O)O)cc1	17.3	1.2	-8.1	3.9	-7.4	12.3
COc1cccc(Cn2nnc(C(=O)Nc3ccc(C)cc3)c2N)c1	14.3	-0.5	-1.9	13.2	20.1	-13.3
O=C(CSc1ccccn1)N/N=C/c1cccc([N+](=O)[O-])c1	41.7	1.0	-21.2	-4.6	-8.6	12.9
CC1CCN(C(=O)C(NS(=O)(=O)c2cccc3nsnc23)C(C)C)CC1 (stereo not drawn)	43.1*	0.3	2.6	-14.5	-13.3	14.9
CCC(C)NC(=O)C(NS(=O)(=O)c1cccc2nsnc12)c1ccccc1 (stereo not drawn)	28.1	-0.3	-30.0	-6.5	-11.6	10.1
COc1ccc(NS(=O)(=O)c2ccc(NC(=S)NC(=O)C(C)C)cc2)cc1	30.9	7.9	31.4	-1.3	17.6	14.0	OX1R Ca confirm=32.3*;CHO Ca triplic=13.3
CC1CCCCC12NC(=O)N(CC(=O)N1CCN(C(=O)c3ccco3)CC1)C2=O (stereo not drawn)	-0.9	0.0	-9.1	-14.9	-9.8	-3.6
COc1ccc(C(=O)/C(C#N)=N/Nc2ccc([N+](=O)[O-])cc2)cc1	56.0	2.8	30.5	-17.6	23.3	3.4	OX1R Ca confirm=17.2;CHO Ca triplic=55.1*
Cc1ccccc1C(=O)NNC(=O)c1cc(S(=O)(=O)N2CCOCC2)ccc1C	8.3	0.3	-21.5	-11.3	0.5	-4.0
CCc1nc2ccc(C(=O)Nc3cccc(OCC(=O)N(C)C)c3)cn2c1N(C=O)Cc1ccc(OC)cc1	x	0.8	x	-3.2	x	6.6
CSCC[C@H](NC(=O)[C@H](Cc1ccccc1)n1c(=O)[nH]c2ccccc2c1=O)C(=O)NCC1CCC(C(=O)O)CC1 (stereo partly drawn)	9.5	0.4	-3.7	-6.0	-5.2	9.1
O=C(Nc1ccc(OC(F)(F)F)cc1)N1CCN(c2ccnc3cc(Cl)ccc23)CC1	16.5	5.1	24.2	27.4*	-2.0	-20.6	OX1R Ca confirm=18.5;CHO Ca triplic=35.4*
